Source: publication PMC12374733 (Journal of the American Chemical Society, 2025)
Where two headings read alike, the source gives them in different places.

Columns and labels:
[1] = Cell viability, colorimetric sulforhodamine B assay; format: cell-based, mouse; conditions: mouse, NIH-3T3 cells
NIH-3T3 cells = assay: as above; format: cell-based, mouse
[2] = Cell viability during in-cell synthesis of cinacalcet; format: cell-based, human; conditions: human, SH-SY5Y cells
In short: (§1)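 SH-SY5Y cells were pretreated with aldehyde substrate (200 μM) and sodium formate hydride source (1 mM) for 3 h, then washed with fresh media. The amine partner and Cp* iridium catalyst were added together for a further 24 h. Controls lacked one or more reaction components. Viability is expressed relative to untreated cells.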

SH-SY5Y cells = assay: as above; format: cell-based, human; conditions: SH-SY5Y; for IC50: Homo sapiens
In short: as §1

[3] = Lipophilicity, partition between octanol and PBS; format: physicochemical; conditions: shake-flask

Compound: O=CCc1ccccc1 [1c, phenylacetaldehyde]
- viability at 3 h, 400 µM [1]: 38%
- IC50 (NIH-3T3 cells; Mus musculus, NIH3T3, read-out: 50% inhibition concentration (IC50)): 185 µM

Compound: O=CCCc1cccc(C(F)(F)F)c1 [1p, 3-(3-(trifluoromethyl)phenyl)propanal]
- viability at 3 h, 200 μM [2]: ≥ 85%
- IC50 (SH-SY5Y cells): 175 µM

Compound: OCCc1ccccc1 [2c]
- IC50 (NIH-3T3 cells; NIH-3T3 cell viability): > 7000 µM

Compound: NCCc1ccccc1 [3c, phenethylamine]
- IC50 (NIH-3T3 cells; Mus musculus, NIH3T3): > 7000 µM

Compound: C[C@@H](N)c1cccc2ccccc12 [(R)-41, (R)-1-(1-naphthyl)ethylamine]
- IC50 (SH-SY5Y cells): 1500 µM

Compound: C[C@@H](NCCCc1cccc(C(F)(F)F)c1)c1cccc2ccccc12 [cinacalcet, reference compound]
- IC50 (SH-SY5Y cells): 16 µM

Compound: CC(N)c1ccc(O)cc1 (stereo not shown) [compound 10, 4-(1-aminoethyl)phenol]
- viability at 24 h, 1 mM [1]: ≥ 84%
- IC50 (NIH-3T3 cells; Mus musculus, NIH3T3): > 8000 µM

Compound: [Cp*Ir(picolinamidate)Cl] [Ir1]
- cell viability relative to untreated control (SH-SY5Y cells; 1p (200 μM), HCOONa (1 mM), (R)-41 and Ir catalyst all present, 24 h): 28%
- IC50 (NIH-3T3 cells; read-out: 50% inhibition concentration (IC50), NIH-3T3 cell viability): 62 µM
- partition coefficients (Log P) [3]: 1.24
